According to ChEMBL document CHEMBL4765308, “N-alkylpiperidine carbamates as potential anti-Alzheimer's agents” (Eur J Med Chem, 2020):
The source made the active and inactive calls. The calls are words filed in the database; no cut-off is given here.

What was measured:
[1] = biological target: T1, Amine oxidase [flavin-containing] B (Homo sapiens, UniProt P27338); assay: (§1) Inhibition of human recombinant microsomal MAO-B expressed in baculovirus-infected BTI-TN-5B1-4 cells assessed as inhibition of H2O2 production using p-tyramine as substrate preincubated for 15 mins followed by substrate addition by Amplex Red reagent based fluorescence analysis
T1 sequence (P27338 whole entry): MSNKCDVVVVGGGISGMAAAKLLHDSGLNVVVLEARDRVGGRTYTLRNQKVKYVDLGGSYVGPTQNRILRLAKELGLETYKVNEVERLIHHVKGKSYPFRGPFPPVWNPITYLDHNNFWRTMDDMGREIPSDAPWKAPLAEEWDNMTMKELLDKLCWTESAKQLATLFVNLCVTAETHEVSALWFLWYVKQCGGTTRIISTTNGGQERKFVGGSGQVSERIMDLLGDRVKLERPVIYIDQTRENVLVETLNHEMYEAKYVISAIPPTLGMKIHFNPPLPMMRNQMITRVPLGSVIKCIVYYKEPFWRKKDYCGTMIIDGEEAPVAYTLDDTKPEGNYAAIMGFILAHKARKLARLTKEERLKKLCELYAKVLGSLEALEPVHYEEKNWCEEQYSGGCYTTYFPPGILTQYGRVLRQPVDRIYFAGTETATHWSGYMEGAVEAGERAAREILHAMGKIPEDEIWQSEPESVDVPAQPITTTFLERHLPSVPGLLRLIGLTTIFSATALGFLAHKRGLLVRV
How it was run: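 Recombinant human MAO-A or MAO-B (insect-cell microsomes) preincubated with compound 15 min at 37 °C in 50 mM sodium phosphate, pH 7.4, 0.05% Triton X-114. Reaction started with 1 mM p-tyramine, 250 µM Amplex Red and 2 U/mL HRP (final concentrations). Resorufin fluorescence (ex 530/em 590 nm) followed for 20 min at 37 °C, duplicates. Blank-corrected residual activity; IC50 from a four-parameter Hill fit.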

Acetylcholinesterase [2] = biological target: T2, Acetylcholinesterase (Homo sapiens, UniProt P22303); assay: Inhibition of human AChE using acetylthiocholine iodide as substrate preincubated with enzyme for 30 mins followed by substrate addition by Ellman's method
Cholinesterase [3] = biological target: T3, Cholinesterase (Homo sapiens, UniProt P06276); assay: Inhibition of human BuchE using butyrylthiocholine iodide as substrate preincubated for 30 mins followed by substrate addition by Ellman's method
Homo sapiens = species: Homo sapiens; assay: Inhibition of HFIP-pretreated human amyloid beta (1 to 42) self aggregation at 10 uM incubated for 36 to 48 hrs by thioflavin-T based fluorescence method relative to control; settings: time 36-48 hrs
How it was run: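 HFIP-pretreated Aβ1-42 (1.5 µM) incubated with compound (10 µM) and thioflavin-T (10 µM final) at room temperature with continuous shaking for 36–48 h. Fluorescence (ex 440/em 490 nm) read every 3 min. Percent inhibition compared with Aβ + DMSO control, run in quadruplicate. Three independent experiments, mean ± SD, one-way ANOVA with Bonferroni test.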

SH-SY5Y [4] = assay: Cytotoxicity against human SH-SY5Y cells at 20 uM incubated for 48 hrs […]; type: cell-based
HepG2 = assay: Cytotoxicity against human HepG2 cells at 50 uM incubated for 48 hrs […]; type: cell-based; settings: hepg2, 48 h
SH-SY5Y [5] = assay: Neuroprotective activity against human SH-SY5Y cells assessed as reduction in amyloid beta(1 to 42)-induced cell death at 20 uM measured after 48 hrs by Annexin-V APC/7-AAD staining based flow cytometric analysis; type: functional
How it was run: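 Aβ1-42 (5 µM) pre-aggregated 24 h at 37 °C in reduced-serum medium, with or without compound (20 µM). SH-SY5Y cells (2×10^4/well) treated the next day for 48 h, then washed in cold PBS and stained with 7-AAD (2 µg/mL, 10 min, room temperature). Percent 7-AAD-positive cells by flow cytometry, relative to control. At least two independent assays in duplicate; ANOVA with t-test.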

[6] = biological target: T4, Amine oxidase [flavin-containing] A (Homo sapiens, UniProt P21397); assay: Inhibition of human recombinant microsomal MAO-A expressed in baculovirus-infected BTI-TN-5B1-4 cells assessed as inhibition of H2O2 production using p-tyramine as substrate preincubated for 15 mins followed by substrate addition by Amplex Red reagent based fluorescence analysis
T4 sequence (P21397 whole entry): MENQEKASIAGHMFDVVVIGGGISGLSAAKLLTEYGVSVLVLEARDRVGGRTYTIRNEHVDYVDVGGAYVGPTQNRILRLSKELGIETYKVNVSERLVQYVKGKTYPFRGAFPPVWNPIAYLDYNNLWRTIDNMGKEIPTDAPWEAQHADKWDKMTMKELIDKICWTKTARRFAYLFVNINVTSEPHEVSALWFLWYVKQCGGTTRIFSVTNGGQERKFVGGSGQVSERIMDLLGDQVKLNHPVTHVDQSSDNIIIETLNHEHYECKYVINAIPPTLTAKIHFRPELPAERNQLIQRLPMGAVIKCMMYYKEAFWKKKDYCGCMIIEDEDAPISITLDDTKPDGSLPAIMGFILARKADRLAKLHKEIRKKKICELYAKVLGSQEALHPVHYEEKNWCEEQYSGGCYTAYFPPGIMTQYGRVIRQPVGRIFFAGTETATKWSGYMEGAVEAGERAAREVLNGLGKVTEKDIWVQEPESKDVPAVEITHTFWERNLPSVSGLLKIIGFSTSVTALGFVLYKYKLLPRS

[7] = biological target: T1, Amine oxidase [flavin-containing] B; assay: as §1, with “Time dependent inhibition” for “Inhibition of”, “preincubated with enzyme” for “preincubated”, “for 5 to” for “for”; settings: time 5-15 min
SH-SY5Y [8] = assay: Reduction in amyloid beta (1 to 42) aggregates in human SH-SY5Y cells at 20 uM incubated for 48 hrs by DAPI stain based immunofluorescence staining analysis; type: functional, cell-based
How it was run: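 SH-SY5Y cells on coverslips treated for 48 h with preincubated Aβ1-42 (5 µM) in reduced-serum medium, with or without compound (20 µM). Fixed in 5% formalin, permeabilized with 0.5% Tween 20 and blocked with 3% BSA. Stained with rabbit anti-amyloid fibril LOC antibody (1:1000, 2 h) and Alexa 488 secondary (1.5 h). DAPI-mounted and imaged by confocal microscopy (63× oil).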

Acetylcholinesterase [9] = biological target: T2, Acetylcholinesterase; assay: Reversible inhibition of human AChE using acetylthiocholine iodide as substrate preincubated with enzyme at 10XIC50 for 30 mins followed by substrate addition and measured for 5 mins by Ellman's method; settings: time 35.0 min
Cholinesterase [10] = biological target: T3, Cholinesterase; assay: Reversible inhibition of human BuChE using butyrylthiocholine iodide as substrate preincubated with enzyme at 10XIC50 for 30 mins followed by substrate addition and measured for 5 mins by Ellman's method; settings: time 35.0 min
Acetylcholinesterase [11] = biological target: T2, Acetylcholinesterase; assay: Non-time dependent inhibition of human AChE using acetylthiocholine iodide as substrate preincubated with enzyme for 15 to 60 mins followed by substrate addition by Ellman's method; settings: time 15-60 min
Cholinesterase [12] = biological target: T3, Cholinesterase; assay: Non-time dependent inhibition of human BuChE using butyrylthiocholine iodide as substrate preincubated with enzyme for 15 to 60 mins followed by substrate addition by Ellman's method; settings: time 15-60 min

T2 sequence (P22303 whole entry): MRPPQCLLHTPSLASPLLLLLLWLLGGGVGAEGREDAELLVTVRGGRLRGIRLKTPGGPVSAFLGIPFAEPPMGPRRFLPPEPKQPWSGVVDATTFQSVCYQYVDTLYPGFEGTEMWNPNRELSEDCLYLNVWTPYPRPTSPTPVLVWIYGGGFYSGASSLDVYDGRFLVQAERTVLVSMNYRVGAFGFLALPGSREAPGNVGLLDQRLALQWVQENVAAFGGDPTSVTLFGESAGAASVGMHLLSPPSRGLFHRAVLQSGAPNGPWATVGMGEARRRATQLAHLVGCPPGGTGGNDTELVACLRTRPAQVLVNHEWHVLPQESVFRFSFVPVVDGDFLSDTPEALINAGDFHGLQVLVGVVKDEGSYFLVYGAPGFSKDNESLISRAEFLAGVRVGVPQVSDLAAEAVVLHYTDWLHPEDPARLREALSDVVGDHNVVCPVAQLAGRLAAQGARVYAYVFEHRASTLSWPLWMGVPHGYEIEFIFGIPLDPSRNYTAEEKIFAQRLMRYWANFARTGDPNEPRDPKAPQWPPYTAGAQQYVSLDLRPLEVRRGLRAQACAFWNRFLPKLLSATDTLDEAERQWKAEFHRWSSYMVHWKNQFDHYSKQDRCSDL
T3 sequence (P06276 whole entry): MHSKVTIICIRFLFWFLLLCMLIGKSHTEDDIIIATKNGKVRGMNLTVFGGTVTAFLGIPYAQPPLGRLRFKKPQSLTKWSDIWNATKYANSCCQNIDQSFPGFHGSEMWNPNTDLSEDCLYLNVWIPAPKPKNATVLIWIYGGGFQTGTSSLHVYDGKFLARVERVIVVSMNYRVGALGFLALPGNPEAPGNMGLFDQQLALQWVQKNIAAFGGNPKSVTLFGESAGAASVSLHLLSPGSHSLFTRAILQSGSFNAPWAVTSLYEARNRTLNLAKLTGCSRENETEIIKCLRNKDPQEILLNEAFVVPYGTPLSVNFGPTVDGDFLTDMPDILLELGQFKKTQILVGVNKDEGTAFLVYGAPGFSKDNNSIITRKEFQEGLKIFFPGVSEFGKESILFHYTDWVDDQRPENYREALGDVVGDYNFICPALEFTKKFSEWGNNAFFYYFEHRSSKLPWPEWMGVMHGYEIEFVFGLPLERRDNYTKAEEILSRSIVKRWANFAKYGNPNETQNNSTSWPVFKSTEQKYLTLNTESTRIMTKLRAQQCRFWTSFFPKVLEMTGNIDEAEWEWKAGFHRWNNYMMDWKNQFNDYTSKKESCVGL

Structure (SMILES)	IC50 [1] [µM]	IC50 (Acetylcholinesterase [2]) [µM]	IC50 (Cholinesterase [3]) [µM]	inhibition (Homo sapiens) [%]	Activity (SH-SY5Y [4])	Activity (HepG2)	Activity (SH-SY5Y [5])	IC50 [6] [µM]	inhibition (INH) [7]	inhibition (SH-SY5Y [8])	inhibition (Acetylcholinesterase [9])	inhibition (Cholinesterase [10])	inhibition (Acetylcholinesterase [11])	inhibition (Cholinesterase [12])
C#CCN1CCC(OC(=O)Nc2ccc(C(C)C)cc2)CC1	0.178	> 100	> 100	25.7	Non-Toxic	Non-Toxic	Active	> 100	Active	Active				
O=C(Nc1ccccc1)OCC1CCN(Cc2ccccc2)CC1	26.1	7.31	0.555	< 20	Non-Toxic	Non-Toxic	Active	> 100	Not Active	inactive	Active	Active	Active	Active
O=C(Nc1ccccc1)OC1CCCN(C2Cc3ccccc3C2)C1 (stereo unspecified)	> 100	> 100	0.0645	< 20	Non-Toxic	Non-Toxic		> 100			Active	Active	Active	Active
CC(C)c1ccc(NC(=O)OCC2CCN(Cc3ccccc3)CC2)cc1	> 100	2.25	0.809	< 20	Non-Toxic	Non-Toxic		> 100			Active	Active	Active	Active
